Measurements taken from ChEMBL document CHEMBL1140264, “Sulfur-substituted alpha-alkyl phenethylamines as selective and reversible MAO-A inhibitors: biological activities, CoMFA analysis, and active site modeling” (J Med Chem, 2005).

What was measured:
[1] = target: T1, Amine oxidase [flavin-containing] A (Rattus norvegicus, UniProt P21396); experiment: Inhibitory concentration against monoamine oxidase A in rat brain mitochondrial suspension; format: tissue-based
T1 sequence (P21396 whole entry): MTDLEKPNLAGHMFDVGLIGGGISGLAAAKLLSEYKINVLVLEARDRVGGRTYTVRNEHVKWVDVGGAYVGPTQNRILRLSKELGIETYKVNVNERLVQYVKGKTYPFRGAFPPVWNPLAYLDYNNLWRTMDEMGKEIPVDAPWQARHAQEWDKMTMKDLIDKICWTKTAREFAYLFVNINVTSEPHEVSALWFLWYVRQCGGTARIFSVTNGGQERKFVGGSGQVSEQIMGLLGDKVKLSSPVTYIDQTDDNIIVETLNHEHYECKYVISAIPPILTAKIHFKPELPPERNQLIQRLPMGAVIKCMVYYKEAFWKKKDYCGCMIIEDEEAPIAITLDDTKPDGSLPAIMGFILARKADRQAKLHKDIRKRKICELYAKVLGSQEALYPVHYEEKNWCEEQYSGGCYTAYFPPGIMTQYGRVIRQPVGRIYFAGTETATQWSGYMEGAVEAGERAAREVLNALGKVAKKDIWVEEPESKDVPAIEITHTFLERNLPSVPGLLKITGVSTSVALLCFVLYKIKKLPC
How it was run: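 Crude brain mitochondrial suspension from male Sprague-Dawley rats (180-220 g). MAO-A substrate 5-HT 100 µM; substrate and deaminated metabolite measured by HPLC with electrochemical detection. Inhibition relative to enzyme treated identically without inhibitor. IC50 from % inhibition vs -log[I] curves, 5-8 concentrations each in triplicate; mean ± SD of at least two independent experiments.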

[2] = target: T1, Amine oxidase [flavin-containing] A; experiment: Percent inhibition of rat brain monoamine oxidase A in mitochondrial suspension after 10 minutes pre-incubation before washing at 10e-7 M
How it was run: (§1)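 Crude rat brain mitochondrial suspension preincubated 10 min with inhibitor, then washed three times by centrifugation and resuspension. MAO-A activity measured before and after washing by HPLC-ED with 5-HT (100 µM) as selective substrate, against control preparations. Mean ± SD of triplicate determinations.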

[3] = target: T1, Amine oxidase [flavin-containing] A; experiment: Percent inhibition of rat brain monoamine oxidase A in mitochondrial suspension after 10 minutes pre-incubation and washing at 10e-7 M; how it was run: as §1
[4] = target: T1, Amine oxidase [flavin-containing] A; experiment: Percent inhibition of rat brain monoamine oxidase A in mitochondrial suspension with 30 minutes pre-incubation at 10e-7 M; details: 0.5 h
[5] = target: T1, Amine oxidase [flavin-containing] A; experiment: Percent inhibition of rat brain monoamine oxidase A in mitochondrial suspension without pre-incubation at 10e-7 M

Row | SMILES | IC50 [1] | also measured
1 | COc1cc(SC(C)C)c(OC)cc1CC(C)N (configuration not stated) | 27.3 µM | –
2 | CCOc1ccc(CC(C)N)cc1 (configuration not stated) | 0.2 µM | –
3 | CCCSc1cc(OC)c(CC(C)NC)cc1OC (configuration not stated) | 0.3 µM | –
4 | COc1cc(SC)cc(OC)c1CC(C)N (configuration not stated) | 0.3 µM | –
5 | CCC(Cc1cc(OC)c(SC)cc1OC)NC (configuration not stated) | 15.5 µM | –
6 | COc1cc(Cl)c(CC(C)N)c(OC)c1 (configuration not stated) | 0.07 µM | Inhibition [2]: 58%; Inhibition [3]: 0%
7 | CCSc1cc(OC)c(CC(C)NC)cc1OC (configuration not stated) | 1.4 µM | –
8 | CCCSc1cc(OC)c(CC(N)CC)cc1OC (configuration not stated) | 7.6 µM | –
9 | CCSc1cc(OC)c(CC(C)N)c(OC)c1 (configuration not stated) | 0.08 µM | Inhibition [2]: 40%; Inhibition [3]: 0%; Inhibition [4]: 33%; Inhibition [5]: 23.7%
10 | CNC(C)Cc1cc(OC)c(SC)cc1OC (configuration not stated) | 1.8 µM | –
11 | CC(C)CSc1ccc(CC(C)N)cc1 (configuration not stated) | 0.4 µM | –
12 | CCCCSc1cc(OC)c(CC(C)N)cc1OC (configuration not stated) | 2.9 µM | –
13 | CCC(N)Cc1cc(OC)c(SC)cc1OC (configuration not stated) | 30.9 µM | –
14 | CCSc1cc(OC)c(CC(CC)NC)cc1OC (configuration not stated) | 4.5 µM | –
15 | CCCCCSc1cc(OC)c(CC(C)N)cc1OC (configuration not stated) | 14.3 µM | –
16 | CCCSc1cc(OC)c(CC(CC)NC)cc1OC (configuration not stated) | 1.4 µM | –
17 | COc1cc(SCCc2ccccc2)c(OC)cc1CC(C)N (configuration not stated) | > 100 µM | –
18 | CCSc1ccc(CC(C)N)cc1 (configuration not stated) | 0.1 µM | –
19 | COc1ccc(CC(C)N)cc1OC (configuration not stated) | 20 µM | –

Row | SMILES | IC50 [1] | also measured
20 | COc1ccc(CC(C)N)c(OC)c1 (configuration not stated) | 0.6 µM | –
21 | COc1cc(Br)c(CC(C)N)cc1OC (configuration not stated) | 9.3 µM | –
22 | COc1cc(OC)c(CC(C)N)cc1Br (configuration not stated) | 13 µM | –
23 | CCSc1cc(OC)c(CC(C)N)cc1OC (configuration not stated) | 3.8 µM | –
24 | COc1cc(OC)c(CC(C)N)c(OC)c1 (configuration not stated) | 0.4 µM | –
25 | CCCSc1cc(OC)c(CC(C)N)cc1OC (configuration not stated) | 2.4 µM | Inhibition [2]: 20%; Inhibition [3]: 0%; Inhibition [4]: 20%; Inhibition [5]: 15.7%
26 | CC(N)Cc1ccc(Cl)cc1 (configuration not stated) | 4 µM | –
27 | CCSc1cc(OC)c(CC(N)CC)cc1OC (configuration not stated) | 11.8 µM | –
28 | COc1cc(SC)c(OC)cc1CC(C)N (configuration not stated) | 5.2 µM | –
29 | COc1cc(CC(C)N)c(OC)cc1I (configuration not stated) | 44 µM | –
30 | COc1cc(C(F)(F)F)c(OC)cc1CC(C)N (configuration not stated) | > 100 µM | –
31 | COc1cc(CC(C)N)c(OC)cc1N (configuration not stated) | > 100 µM | –
32 | COc1cc([N+](=O)[O-])c(OC)cc1CC(C)N (configuration not stated) | > 100 µM | –
33 | COc1ccc(OC)c(CC(C)N)c1 (configuration not stated) | > 100 µM | –
34 | CSc1ccc(CC(C)N)cc1 (configuration not stated) [4-METHYLTHIOAMPHETAMINE] | 0.2 µM | –
35 | COc1cc(CC(C)N)c(OC)cc1Br (configuration not stated) [BROLAMFETAMINE] | 100 µM | –
36 | COc1cc(CC(C)N)c(OC)cc1C (configuration not stated) [DOM] | 24 µM | –
37 | COc1ccc(CC(C)N)cc1 (configuration not stated) [PARA-METHOXYAMPHETAMINE] | 0.3 µM | –
